Laboratory results published in paper PMC6363533 (Biochemistry, 2018).
Marks after values point to notes of the source that are not given here.

Columns and labels:
Rapid = format: binding; conditions: for Limiting rate constant at heparin saturation (k+2 + k−2) / 1/K2 / k+2, forward conformational activation rate constant / k−2, reverse conformational activation rate constant: natural pentasaccharide; for 1/K2 / k+2, forward conformational activation rate constant / k−2, reverse conformational activation rate constant: I 0.04, pH 6.0, 25°C; for k+2, forward conformational activation rate constant / k−2, reverse conformational activation rate constant: ±S.E.; for k−2, reverse conformational activation rate constant: possibly overestimated (conformational selection pathway)
factor Xa = factor Xa (Homo sapiens, UniProt P00742); format: biochemical; conditions: for k−H FXa, association rate constant of free antithrombin / k−H FXa, fractional wild-type value (in parentheses) / Enhancement of basal reactivities with both factors Xa and IXa: absence of heparin; for k−H FXa, association rate constant of free antithrombin / k−H FXa, fractional wild-type value (in parentheses) / kH FXa, association rate constant of heparin-complexed antithrombin / kH FXa, fractional wild-type value (in parentheses): 20 mM MES; for k−H FXa, association rate constant of free antithrombin / kH FXa, association rate constant of heparin-complexed antithrombin: 5 mM CaCl2, 0.1 % PEG 8000, pH 6.0, 25°C, ±S.E.; for k−H FXa, fractional wild-type value (in parentheses) / kH FXa, fractional wild-type value (in parentheses): 5 mM CaCl2, pH 6.0, 25°C; for kH FXa, association rate constant of heparin-complexed antithrombin / kH FXa, fractional wild-type value (in parentheses): natural pentasaccharide complex; for Enhancement of basal reactivities with both factors Xa and IXa: relative to wild-type, range covers factor Xa and factor IXa
factor IXa = factor IXa (Homo sapiens, UniProt P00740); format: biochemical; conditions: for kH FIXa, association rate constant of heparin-complexed antithrombin / kH FIXa, fractional wild-type value (in parentheses): natural pentasaccharide complex; for kH FIXa, association rate constant of heparin-complexed antithrombin / kH FIXa, fractional wild-type value (in parentheses) / k−H FIXa, association rate constant of free antithrombin / k−H FIXa, fractional wild-type value (in parentheses): 20 mM MES; for kH FIXa, association rate constant of heparin-complexed antithrombin / k−H FIXa, association rate constant of free antithrombin: 5 mM CaCl2, 0.1 % PEG 8000, pH 6.0, 25°C, ±S.E.; for kH FIXa, fractional wild-type value (in parentheses) / k−H FIXa, fractional wild-type value (in parentheses): 5 mM CaCl2, pH 6.0, 25°C; for k−H FIXa, association rate constant of free antithrombin / k−H FIXa, fractional wild-type value (in parentheses): absence of heparin
[1] = format: binding; conditions: for Kd: read-out: KD,obs, I 0.04, pH 6.0, 25°C, measured directly at I 0.04 or calculated from the ionic strength dependence of KD,obs; for Kd / Loss of nonionic binding energy relative to wild-type: natural pentasaccharide
Method in brief: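 Recombinant His-tagged antithrombin (~100 nM), expressed in Sf9 and Ni-NTA purified, was titrated with pentasaccharide at 25°C. Binding was followed by tryptophan fluorescence enhancement (ex 280 nm, em 340 nm). Stocks were diluted extensively. Data were fit by quadratic binding equation for KD and stoichiometry.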

Chain of factor Xa (P00742 41-179 limits assumed): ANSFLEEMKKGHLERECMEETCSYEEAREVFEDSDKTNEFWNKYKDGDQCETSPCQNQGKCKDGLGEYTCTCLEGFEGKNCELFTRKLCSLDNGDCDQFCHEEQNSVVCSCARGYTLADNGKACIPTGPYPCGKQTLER
Chain of factor Xa (P00742 235-488 limits assumed): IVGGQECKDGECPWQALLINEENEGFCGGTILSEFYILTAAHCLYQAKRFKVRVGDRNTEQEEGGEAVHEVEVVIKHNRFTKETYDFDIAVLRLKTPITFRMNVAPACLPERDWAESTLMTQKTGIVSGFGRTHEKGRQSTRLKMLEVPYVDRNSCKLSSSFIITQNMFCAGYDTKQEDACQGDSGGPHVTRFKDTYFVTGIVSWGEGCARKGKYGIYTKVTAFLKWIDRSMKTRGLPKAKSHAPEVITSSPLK
Chain of factor IXa (P00740 47-191 limits assumed): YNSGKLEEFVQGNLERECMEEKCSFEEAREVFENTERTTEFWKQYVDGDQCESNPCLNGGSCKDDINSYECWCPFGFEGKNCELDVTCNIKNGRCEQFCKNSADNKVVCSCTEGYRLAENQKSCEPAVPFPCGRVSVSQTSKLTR
Chain of factor IXa (P00740 227-461 limits assumed): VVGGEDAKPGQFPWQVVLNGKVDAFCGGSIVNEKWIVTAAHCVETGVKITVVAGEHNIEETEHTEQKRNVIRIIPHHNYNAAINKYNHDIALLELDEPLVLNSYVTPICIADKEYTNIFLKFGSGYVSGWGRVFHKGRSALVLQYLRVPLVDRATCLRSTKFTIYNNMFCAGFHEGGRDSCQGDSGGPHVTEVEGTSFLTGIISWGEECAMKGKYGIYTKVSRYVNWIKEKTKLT

Row | Molecule | Limiting rate constant at heparin saturation (k+2 + k−2) (Rapid; I 0.04, pH 6, 25°C) [s⁻¹] | 1/K2 (Rapid; 1/K2 = (K1/KD,obs) − 1) | k+2, forward conformational activation rate constant (Rapid) [s⁻¹] | k−H FXa, association rate constant of free antithrombin (factor Xa) | k−H FXa, fractional wild-type value (in parentheses) (factor Xa) | kH FXa, association rate constant of heparin-complexed antithrombin (factor Xa) | kH FXa, fractional wild-type value (in parentheses) (factor Xa) | kH FIXa, association rate constant of heparin-complexed antithrombin (factor IXa) | kH FIXa, fractional wild-type value (in parentheses) (factor IXa) | Kd [1] [nM] | Enhancement of basal reactivities with both factors Xa and IXa (factor Xa) | k−H FIXa, association rate constant of free antithrombin (factor IXa) | k−H FIXa, fractional wild-type value (in parentheses) (factor IXa) | Loss of nonionic binding energy relative to wild-type [1] [%] | further results
1 | MKR: His-tagged recombinant β-antithrombin variant with Lys114 mutated to Met | 40 | 8^c | 17 ± 2 | 2.6±0.3 × 10^2 M^−1s^−1 | 0.46 | 6.4±0.3 ×10^4 M^−1s^−1 | 0.83 | 2.1±0.1 × 10^3 M^−1s^−1 | 0.21 | 560 | – | – | – | – | k+2, forward conformational activation rate constant (Rapid; listed as Lys114): ~ 20 s^−1; k−2, reverse conformational activation rate constant (Rapid): 23±2^c s^−1
2 | KMR: His-tagged recombinant β-antithrombin variant with Lys125 mutated to Met | 550 to 690 | 4300 | 550 ± 40 | 1.2±0.1 × 10^3 M^−1s^−1 | 2.1 | 8.1±0.3 ×10^4 M^−1s^−1 | 1.1 | 6.8±0.8 × 10^3 M^−1s^−1 | 0.68 | 0.86 | 1.3–2.3 fold | 9.6±0.6 × 10^1 M^−1s^−1 | 1.8 | 24 | –
3 | KKR (WT): Recombinant wild-type β-antithrombin (Asn135 mutated to Gln) with C-terminal 6XHis-tag, expressed in Sf9 insect cells | – | 6 × 10^6 | 1140 ± 110 | 5.7±0.4 × 10^2 M^−1s^−1 | 1 | – | 1 | – | 1 | – | – | 5.4±0.4 × 10^1 M^−1s^−1 | 1 | – | –
4 | KKM: His-tagged recombinant β-antithrombin variant with Arg129 mutated to Met | 1020 | 10000 | 1020 ± 120 | 1.3±0.1 × 10^3 M^−1s^−1 | 2.3 | 7.6±0.3 ×10^4 M^−1s^−1 | 0.99 | 6.2±0.3 × 10^3 M^−1s^−1 | 0.62 | 0.16 | 1.3–2.3 fold | 6.9±0.4 × 10^1 M^−1s^−1 | 1.3 | 17 | –
5 | KMM: His-tagged recombinant β-antithrombin double mutant, Lys125 and Arg129 mutated to Met (protein, left off: His6, C-terminal, kept) HGSPVDICTAKPRDIPMNPMCIYRSPEKKATEDEGSEQKIPEATNRRVWELSKANSRFATTFYQHLADSKNDNDNIFLSPLSISTAFAMTKLGACNDTLQQLMEVFKFDTISEKTSDQIHFFFAMLNCMLYRKAQKSSKLVSANRLFGDKSLTFNETYQDISELVYGAKLQPLDFKENAEQSRAAINKWVSNKTEGRITDVIPSEAINELTVLVLVNTIYFKGLWKSKFSPENTRKELFYKADGESCSASMMYQEGKFRYRRVAEGTQVLELPFKGDDITMVLILPKPEKSLAKVEKELTPEVLQEWLDELEEMMLVVHMPRFRIEDGFSLKEQLQDMGLVDLFSPEKSKLPGIVAEGRDDLYVSDAFHKAFLEVNEEGSEAAASTAVVIAGRSLNPNRVTFKANRPFLVFIREVPLNTIIFMGRVANPCVK | 550 to 690 | ~400^c | 690 ± 240 | 2.0±0.1 ×10^3 M^−1s^−1 | 3.5 | 5.6±0.4 ×10^4 M^−1s^−1 | 0.73 | 3.6±0.2 × 10^3 M^−1s^−1 | 0.36 | 70 | 2.8–3.5 fold | 1.5±0.2 × 10^2 M^−1s^−1 | 2.8 | – | k−2, reverse conformational activation rate constant (Rapid): 74±7^c s^−1; k−2, reverse conformational activation rate constant (Rapid; listed as Lys125/Arg129): ~ 70 s^−1; Heparin pentasaccharide binding stoichiometry [1]: ~0.5 mole heparin/mole antithrombin
6 | MKM: His-tagged recombinant β-antithrombin double mutant, Lys114 and Arg129 mutated to Met (protein, left off: His6, C-terminal, kept) HGSPVDICTAKPRDIPMNPMCIYRSPEKKATEDEGSEQKIPEATNRRVWELSKANSRFATTFYQHLADSKNDNDNIFLSPLSISTAFAMTKLGACNDTLQQLMEVFKFDTISEMTSDQIHFFFAKLNCMLYRKAQKSSKLVSANRLFGDKSLTFNETYQDISELVYGAKLQPLDFKENAEQSRAAINKWVSNKTEGRITDVIPSEAINELTVLVLVNTIYFKGLWKSKFSPENTRKELFYKADGESCSASMMYQEGKFRYRRVAEGTQVLELPFKGDDITMVLILPKPEKSLAKVEKELTPEVLQEWLDELEEMMLVVHMPRFRIEDGFSLKEQLQDMGLVDLFSPEKSKLPGIVAEGRDDLYVSDAFHKAFLEVNEEGSEAAASTAVVIAGRSLNPNRVTFKANRPFLVFIREVPLNTIIFMGRVANPCVK | – | – | – | 3.5±0.5 ×10^2 M^−1s^−1 | 0.61 | 8.5±0.4 ×10^4 M^−1s^−1 | 1.1 | 2.1±0.1 × 10^3 M^−1s^−1 | 0.21 | 18000 | – | 1.3±0.2×10^1 M^−1s^−1 | 0.24 | – | 1/K2 (Rapid; estimated based on factor Xa reactivity enhancements): ~10^d; Observed rate constant kobs of pentasaccharide binding, no saturable increase (Rapid; over the range 0.5–20 μM heparin, I 0.04, pH 6, 25°C): ~ 60 s^−1
7 | MMM: His-tagged recombinant β-antithrombin triple mutant, Lys114, Lys125 and Arg129 mutated to Met (protein, left off: His6, C-terminal, kept) HGSPVDICTAKPRDIPMNPMCIYRSPEKKATEDEGSEQKIPEATNRRVWELSKANSRFATTFYQHLADSKNDNDNIFLSPLSISTAFAMTKLGACNDTLQQLMEVFKFDTISEMTSDQIHFFFAMLNCMLYRKAQKSSKLVSANRLFGDKSLTFNETYQDISELVYGAKLQPLDFKENAEQSRAAINKWVSNKTEGRITDVIPSEAINELTVLVLVNTIYFKGLWKSKFSPENTRKELFYKADGESCSASMMYQEGKFRYRRVAEGTQVLELPFKGDDITMVLILPKPEKSLAKVEKELTPEVLQEWLDELEEMMLVVHMPRFRIEDGFSLKEQLQDMGLVDLFSPEKSKLPGIVAEGRDDLYVSDAFHKAFLEVNEEGSEAAASTAVVIAGRSLNPNRVTFKANRPFLVFIREVPLNTIIFMGRVANPCVK | – | – | – | – | – | – | 0.04 | – | 0.003 | – | – | 2.3±0.2 × 10^1 M^−1s^−1 | 0.43 | 60 | Heparin-activated reactivity with factor IXa, % of wild-type (factor IXa; saturating natural pentasaccharide, MES/Ca2+ pH 6 buffer): 0.3%
